# Data published in ChEMBL document CHEMBL3407339, “A novel series of thiazolyl-pyrazoline derivatives: synthesis and evaluation of antifungal activity, cytotoxicity and genotoxicity” (Eur J Med Chem, 2015).
# How the values were obtained:
# Nakaseomyces glabratus = assay: Antifungal activity against Candida glabrata clinical isolate after 48 hrs by broth microdilution assay; type: functional
# Outline: (§1)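 Broth microdilution of DMSO stocks serially diluted in sterile water (4 to 0.0039 mg/mL). Yeasts grown on SDA at 37 °C for 24 h, suspended in double-strength PDB at 10⁵ spores/mL. Incubated at 37 °C for 48 h, then sprayed with 0.5% aqueous TTC. MIC = lowest concentration inhibiting visible growth. Ketoconazole reference.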
# Candida albicans = assay: Antifungal activity against Candida albicans ATCC 90028 after 48 hrs by broth microdilution assay; type: functional; conditions: ATCC 90028, 48 h; outline: as §1
# Candida tropicalis = assay: Antifungal activity against Candida tropicalis NRLL Y 12968 after 48 hrs by broth microdilution assay; type: functional; conditions: NRLL Y 12968, 48 h; outline: as §1
# Pichia kudriavzevii = assay: Antifungal activity against Candida krusei NRLL Y 7179 after 48 hrs by broth microdilution assay; type: functional; conditions: NRLL Y 7179, 48 h; outline: as §1
# [Candida] zeylanoides = Antifungal activity against Candida zeylanoides NRLL Y 1774 after 48 hrs by broth microdilution assay; type: functional; conditions: Dujonia zeylanoides, NRLL Y 1774, 48 h; outline: as §1
# Candida parapsilosis = assay: Antifungal activity against Candida parapsilosis NRLL Y 12696 after 48 hrs by broth microdilution assay; type: functional; conditions: Lodderomyces parapsilosis, NRLL Y 12696, 48 h; outline: as §1
# Aspergillus flavus = assay: Antifungal activity against Aspergillus flavus NRRL 980 after 72 hrs by broth microdilution assay; type: functional; conditions: NRRL 980, 72 h
# Outline: (§2)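 Compounds dissolved in DMSO, diluted in sterile distilled water from 4 to 0.0039 mg/mL. Molds grown on PDA at 25 °C for 5 days, suspended in double-strength PDB at 10⁵ spores/mL. Incubated at 25 °C for 72 h; mycelial growth read under stereo microscope. MIC = lowest concentration inhibiting visible growth. Ketoconazole reference.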
# Aspergillus niger = assay: Antifungal activity against Aspergillus niger ATCC 1094 after 72 hrs by broth microdilution assay; type: functional; conditions: ATCC 1094, 72 h; outline: as §2
# Aspergillus parasiticus = assay: Antifungal activity against Aspergillus parasiticus NRRL 465 after 72 hrs by broth microdilution assay; type: functional; conditions: NRRL 465, 72 h; outline: as §2
# Fusarium solani = assay: Antifungal activity against Fusarium solani NRRL 13414 after 72 hrs by broth microdilution assay; type: functional; conditions: NRRL 13414, 72 h; outline: as §2
# Salmonella typhimurium [1] = assay: Mutagenicity in Salmonella typhimurium TA98 at 0.156 mg/ml after 48 hrs by AMES MPF assay in presence of Sprague-Dawley rat liver microsomal S9 fraction relative to baseline; type: toxicity, organism-based; conditions: salmonella enterica subsp. enterica serovar typhimurium
# Outline: (§3)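 Ames MPF fluctuation test with TA98/TA100. Overnight cultures (37 °C, 14–16 h) mixed with exposure medium; ±Aroclor-1254-induced rat liver S9 (final 4.5% v/v). Compounds in DMSO, 0.156–5 mg/mL. 90 min exposure at 37 °C, then indicator medium; 48 wells per concentration, 48 h at 37 °C, in triplicate. Yellow wells counted; fold induction over baseline (mean + 1 SD of zero-dose control).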
# Salmonella typhimurium [2] = assay: Mutagenicity in Salmonella typhimurium TA98 at 0.3125 mg/ml after 48 hrs by AMES MPF assay in presence of Sprague-Dawley rat liver microsomal S9 fraction relative to baseline; type: toxicity, organism-based; conditions: salmonella enterica subsp. enterica serovar typhimurium; outline: as §3
# Salmonella typhimurium [3] = assay: Mutagenicity in Salmonella typhimurium TA98 at 0.625 mg/ml after 48 hrs by AMES MPF assay in presence of Sprague-Dawley rat liver microsomal S9 fraction relative to baseline; type: toxicity, organism-based; conditions: salmonella enterica subsp. enterica serovar typhimurium; outline: as §3
# Salmonella typhimurium [4] = assay: Mutagenicity in Salmonella typhimurium TA98 at 1.25 mg/ml after 48 hrs by AMES MPF assay in presence of Sprague-Dawley rat liver microsomal S9 fraction relative to baseline; type: toxicity, organism-based; conditions: salmonella enterica subsp. enterica serovar typhimurium; outline: as §3
# Salmonella typhimurium [5] = assay: Mutagenicity in Salmonella typhimurium TA98 at 2.5 mg/ml after 48 hrs by AMES MPF assay in presence of Sprague-Dawley rat liver microsomal S9 fraction relative to baseline; type: toxicity, organism-based; conditions: salmonella enterica subsp. enterica serovar typhimurium; outline: as §3
# Salmonella typhimurium [6] = assay: Mutagenicity in Salmonella typhimurium TA98 at 5 mg/ml after 48 hrs by AMES MPF assay in presence of Sprague-Dawley rat liver microsomal S9 fraction relative to baseline; type: toxicity, organism-based; conditions: salmonella enterica subsp. enterica serovar typhimurium; outline: as §3
# Salmonella typhimurium [7] = assay: Mutagenicity in Salmonella typhimurium TA98 at 0.156 mg/ml after 48 hrs by AMES MPF assay in absence of Sprague-Dawley rat liver microsomal S9 fraction relative to baseline; type: toxicity, organism-based; conditions: salmonella enterica subsp. enterica serovar typhimurium; outline: as §3
# Salmonella typhimurium [8] = assay: Mutagenicity in Salmonella typhimurium TA98 at 0.3125 mg/ml after 48 hrs by AMES MPF assay in absence of Sprague-Dawley rat liver microsomal S9 fraction relative to baseline; type: toxicity, organism-based; conditions: salmonella enterica subsp. enterica serovar typhimurium; outline: as §3
# Salmonella typhimurium [9] = assay: Mutagenicity in Salmonella typhimurium TA98 at 0.625 mg/ml after 48 hrs by AMES MPF assay in absence of Sprague-Dawley rat liver microsomal S9 fraction relative to baseline; type: toxicity, organism-based; conditions: salmonella enterica subsp. enterica serovar typhimurium; outline: as §3
# Salmonella typhimurium [10] = assay: Mutagenicity in Salmonella typhimurium TA98 at 1.25 mg/ml after 48 hrs by AMES MPF assay in absence of Sprague-Dawley rat liver microsomal S9 fraction relative to baseline; type: toxicity, organism-based; conditions: salmonella enterica subsp. enterica serovar typhimurium; outline: as §3
# Salmonella typhimurium [11] = assay: Mutagenicity in Salmonella typhimurium TA98 at 2.5 mg/ml after 48 hrs by AMES MPF assay in absence of Sprague-Dawley rat liver microsomal S9 fraction relative to baseline; type: toxicity, organism-based; conditions: salmonella enterica subsp. enterica serovar typhimurium; outline: as §3
# Salmonella typhimurium [12] = assay: Mutagenicity in Salmonella typhimurium TA98 at 5 mg/ml after 48 hrs by AMES MPF assay in absence of Sprague-Dawley rat liver microsomal S9 fraction relative to baseline; type: toxicity, organism-based; conditions: salmonella enterica subsp. enterica serovar typhimurium; outline: as §3
# Salmonella typhimurium [13] = assay: Mutagenicity in Salmonella typhimurium TA100 at 0.156 mg/ml after 48 hrs by AMES MPF assay in presence of Sprague-Dawley rat liver microsomal S9 fraction relative to baseline; type: toxicity, organism-based; conditions: salmonella enterica subsp. enterica serovar typhimurium; outline: as §3
# Salmonella typhimurium [14] = assay: Mutagenicity in Salmonella typhimurium TA100 at 0.3125 mg/ml after 48 hrs by AMES MPF assay in presence of Sprague-Dawley rat liver microsomal S9 fraction relative to baseline; type: toxicity, organism-based; conditions: salmonella enterica subsp. enterica serovar typhimurium; outline: as §3
# Salmonella typhimurium [15] = assay: Mutagenicity in Salmonella typhimurium TA100 at 0.625 mg/ml after 48 hrs by AMES MPF assay in presence of Sprague-Dawley rat liver microsomal S9 fraction relative to baseline; type: toxicity, organism-based; conditions: salmonella enterica subsp. enterica serovar typhimurium; outline: as §3
# Salmonella typhimurium [16] = assay: Mutagenicity in Salmonella typhimurium TA100 at 1.25 mg/ml after 48 hrs by AMES MPF assay in presence of Sprague-Dawley rat liver microsomal S9 fraction relative to baseline; type: toxicity, organism-based; conditions: salmonella enterica subsp. enterica serovar typhimurium; outline: as §3
# Salmonella typhimurium [17] = assay: Mutagenicity in Salmonella typhimurium TA100 at 2.5 mg/ml after 48 hrs by AMES MPF assay in presence of Sprague-Dawley rat liver microsomal S9 fraction relative to baseline; type: toxicity, organism-based; conditions: salmonella enterica subsp. enterica serovar typhimurium; outline: as §3
# Salmonella typhimurium [18] = assay: Mutagenicity in Salmonella typhimurium TA100 at 5 mg/ml after 48 hrs by AMES MPF assay in presence of Sprague-Dawley rat liver microsomal S9 fraction relative to baseline; type: toxicity, organism-based; conditions: salmonella enterica subsp. enterica serovar typhimurium; outline: as §3
# Salmonella typhimurium [19] = assay: Mutagenicity in Salmonella typhimurium TA100 at 0.156 mg/ml after 48 hrs by AMES MPF assay in absence of Sprague-Dawley rat liver microsomal S9 fraction relative to baseline; type: toxicity, organism-based; conditions: salmonella enterica subsp. enterica serovar typhimurium; outline: as §3
# Salmonella typhimurium [20] = assay: Mutagenicity in Salmonella typhimurium TA100 at 0.3125 mg/ml after 48 hrs by AMES MPF assay in absence of Sprague-Dawley rat liver microsomal S9 fraction relative to baseline; type: toxicity, organism-based; conditions: salmonella enterica subsp. enterica serovar typhimurium; outline: as §3
# Salmonella typhimurium [21] = assay: Mutagenicity in Salmonella typhimurium TA100 at 0.625 mg/ml after 48 hrs by AMES MPF assay in absence of Sprague-Dawley rat liver microsomal S9 fraction relative to baseline; type: toxicity, organism-based; conditions: salmonella enterica subsp. enterica serovar typhimurium; outline: as §3
# Salmonella typhimurium [22] = assay: Mutagenicity in Salmonella typhimurium TA100 at 1.25 mg/ml after 48 hrs by AMES MPF assay in absence of Sprague-Dawley rat liver microsomal S9 fraction relative to baseline; type: toxicity, organism-based; conditions: salmonella enterica subsp. enterica serovar typhimurium; outline: as §3
# Salmonella typhimurium [23] = assay: Mutagenicity in Salmonella typhimurium TA100 at 2.5 mg/ml after 48 hrs by AMES MPF assay in absence of Sprague-Dawley rat liver microsomal S9 fraction relative to baseline; type: toxicity, organism-based; conditions: salmonella enterica subsp. enterica serovar typhimurium; outline: as §3
# Salmonella typhimurium [24] = assay: Mutagenicity in Salmonella typhimurium TA100 at 5 mg/ml after 48 hrs by AMES MPF assay in absence of Sprague-Dawley rat liver microsomal S9 fraction relative to baseline; type: toxicity, organism-based; conditions: salmonella enterica subsp. enterica serovar typhimurium; outline: as §3
# A549 = assay: Antiproliferative activity against human A549 cells after 24 hrs by XTT assay; type: functional, cell-based; conditions: A549, 24 h
# Outline: (§4)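 A549 cells in RPMI and NIH/3T3 cells in DMEM, each with fetal calf serum, antibiotics and 7.5% NaHCO₃, at 37 °C, 5% CO₂. Seeded at 20,000 cells/well, 24 h, then compounds added in medium at 500–3.9 doses (final DMSO <0.1%) for 24 h. XTT read after 3 h at 480 nm (ref 680 nm). IC₅₀ by non-linear regression; triplicates; cisplatin control.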
# [25] = Cytotoxicity against mouse NIH/3T3 cells after 24 hrs by XTT assay; type: cell-based; conditions: NIH3T3, 24 h; outline: as §4
smiles,measurement,setting,value
Fc1ccc(C2CC(c3ccc(Cl)s3)=NN2c2nc(-c3ccccc3)cs2)cc1 (stereo unspecified),MIC,Nakaseomyces glabratus,125 µg/mL
same,MIC,Candida albicans,250 µg/mL
same,MIC,Candida tropicalis,250 µg/mL
same,MIC,Pichia kudriavzevii,250 µg/mL
same,MIC,[Candida] zeylanoides,250 µg/mL
same,MIC,Candida parapsilosis,250 µg/mL
same,MIC,Aspergillus flavus,125 µg/mL
same,MIC,Aspergillus niger,250 µg/mL
same,MIC,Aspergillus parasiticus,250 µg/mL
same,MIC,Fusarium solani,250 µg/mL
same,fold change (FC),Salmonella typhimurium [1],1.63
same,fold change (FC),Salmonella typhimurium [2],0.68
same,fold change (FC),Salmonella typhimurium [3],1.08
same,fold change (FC),Salmonella typhimurium [4],0.68
same,fold change (FC),Salmonella typhimurium [5],0.27
same,fold change (FC),Salmonella typhimurium [6],0.41
same,fold change (FC),Salmonella typhimurium [7],0
same,fold change (FC),Salmonella typhimurium [8],0
same,fold change (FC),Salmonella typhimurium [9],0.67
same,fold change (FC),Salmonella typhimurium [10],0
same,fold change (FC),Salmonella typhimurium [11],0
same,fold change (FC),Salmonella typhimurium [12],0.67
same,fold change (FC),Salmonella typhimurium [13],1.85
same,fold change (FC),Salmonella typhimurium [14],3.23
same,fold change (FC),Salmonella typhimurium [15],2.77
same,fold change (FC),Salmonella typhimurium [16],4.62
same,fold change (FC),Salmonella typhimurium [17],3.46
same,fold change (FC),Salmonella typhimurium [18],4.38
same,fold change (FC),Salmonella typhimurium [19],0
same,fold change (FC),Salmonella typhimurium [20],0.32
same,fold change (FC),Salmonella typhimurium [21],0.96
same,fold change (FC),Salmonella typhimurium [22],1.28
same,fold change (FC),Salmonella typhimurium [23],2.88
same,fold change (FC),Salmonella typhimurium [24],0.96
same,IC50,A549,> 500 µg/mL
same,IC50,[25],> 500 µg/mL
